Here are results for 30 sequences from the array DNA melting data of Ke et al. (doi:10.1101/2024.01.08.574731).

Data set [1] in a line: melting temperature; fluorescence melt of hairpins on a sequencing array, two-state fit, raised by 9.35 °C to match UV melts. The conditions noted are these: sodium 0.088 M. Put shortly:
(§1)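 Bootstrapped two-state fits yielded melting temperature and folding enthalpy for library hairpins. Cy3 fluorescence, with annealed Cy3 and quencher oligos, was imaged on a sequenced MiSeq flow cell in 50 mM Na-HEPES pH 8.0, 25 mM NaCl in 2.5 °C steps up to 60 °C, and normalised to pre-quench Cy3 and to control constructs. Four replicates were combined by inverse variance, and fitted temperatures were raised by 9.35 °C to match UV melts.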

Data set [2] in a line: folding enthalpy; higher = less favourable; fluorescence melt of hairpins on a sequencing array, two-state fit. As to conditions: sodium 0.088 M. Put shortly: as §1

GATACCCGAAAGGGCATC (((.(((....))).))): the Tm in data set [1] stood at 49.5 °C. Besides, the folding enthalpy in data set [2] is -18.8 kcal/mol.

Take GATACCGAAAGGTATATC ((((((....)))..))): the Tm in data set [1] was determined as 45.2 °C. Moreover, in data set [2], the folding enthalpy is -16.3 kcal/mol.

Consider GATACCGAAAGGTCATC ((((((....))).))), for which the Tm in data set [1] is 35.6 °C. For the same sequence, the folding enthalpy in data set [2] is -17 kcal/mol.

Consider GATACCGAAAGGTGAATC ((((((....)))..))), for which the Tm in data set [1] was determined as 27.2 °C. Besides, the folding enthalpy in data set [2] was -12.6 kcal/mol.

In the case of GATACCGAAAGGTGTATC ((((((....)))..))), the Tm in data set [1] was 35.9 °C. Further, the folding enthalpy in data set [2] was -14.8 kcal/mol.

With GATACCGAAAGGTTAATC ((((((....)))..))), the Tm in data set [1] is 25.3 °C. In addition, the folding enthalpy in data set [2] was -11.1 kcal/mol.

In the case of GATACCGAAAGGTTGATC ((((((....)))..))), the Tm in data set [1] turned out to be 31.4 °C. In addition, the folding enthalpy in data set [2] was -13.6 kcal/mol.

Take GATACCGGAAACGGTGTC ((.((((....)))).)): in data set [1], the Tm was 52.1 °C. Besides, in data set [2], the folding enthalpy was -28.8 kcal/mol.

GATACGCGAAAGCGAATC (((.(((....))).))): the Tm in data set [1] was determined as 49.4 °C. For the same sequence, in data set [2], the folding enthalpy is -21.6 kcal/mol.

As to GATACGGGAAACCGCATC (((.(((....))).))), in data set [1], the Tm was 41.4 °C. Besides, in data set [2], the folding enthalpy is -24.8 kcal/mol.

As to GATACGGGAAACCGTACC (.(((((....))))).), the Tm in data set [1] was 32.1 °C. The folding enthalpy in data set [2] is -15.7 kcal/mol.

As for GATACGGGAAACCGTGTC ((.((((....)))).)), the Tm in data set [1] turned out to be 49.2 °C. Further, the folding enthalpy in data set [2] was -30.7 kcal/mol.

Regarding GATACGGGAAACTGTGTC ((.((.(....).)).)), the Tm in data set [1] is 33.6 °C. The folding enthalpy in data set [2] is -20.1 kcal/mol.

For the sequence GATACTGGAAACAGTACC (.(((((....))))).), the Tm in data set [1] is 33.1 °C. Further, the folding enthalpy in data set [2] is -15.7 kcal/mol.

As for GATAGAGGAAACCCTATC (((((.(....).))))), in data set [1], the Tm was 30.8 °C. Further, the folding enthalpy in data set [2] is -20.3 kcal/mol.

As to GATAGAGGAAACTCTACC (.(((((....))))).), in data set [1], the Tm was found to be 23.5 °C. Also, the folding enthalpy in data set [2] was -12.6 kcal/mol.

GATAGCGAAAGCTAAATC ((((((....)))..))): the Tm in data set [1] came out at 27.7 °C. In data set [2], the folding enthalpy is -8.92 kcal/mol.

For the sequence GATAGCGAAAGCTGATC ((((((....))).))), the Tm in data set [1] was 38.9 °C. Also, the folding enthalpy in data set [2] is -13.2 kcal/mol.

Turning to GATAGCGGAAACGCCATC (((.(((....))).))), in data set [1], the Tm came out at 35.1 °C. Besides, in data set [2], the folding enthalpy is -15.5 kcal/mol.

For the sequence GATAGGCGAAAGCCAATC (((.(((....))).))), the Tm in data set [1] is 43 °C. Moreover, the folding enthalpy in data set [2] is -19 kcal/mol.

As for GATAGGGGAAACCCTACC (.(((((....))))).), the Tm in data set [1] came out at 31.1 °C. The folding enthalpy in data set [2] is -16.8 kcal/mol.

On to GATAGGGGAAACCCTGTC ((.((((....)))).)), for which the Tm in data set [1] came out at 43.7 °C. Also, the folding enthalpy in data set [2] is -25.4 kcal/mol.

In the case of GATATCGGAAACGACATC (((.(((....))).))), the Tm in data set [1] amounted to 32.7 °C. Besides, in data set [2], the folding enthalpy is -27.9 kcal/mol.

Turning to GATATGGGAAACCATGTC ((.((((....)))).)), in data set [1], the Tm amounted to 41.8 °C. For the same sequence, the folding enthalpy in data set [2] was -29 kcal/mol.

As for GATATGGGAAACTATATC (((((.(....).))))), the Tm in data set [1] was 33.8 °C. The folding enthalpy in data set [2] is -23.2 kcal/mol.

Take GATCAAAAAATTGATC ((((((....)))))): the Tm in data set [1] was 32.4 °C. Further, the folding enthalpy in data set [2] is -17.5 kcal/mol.

As to GATCAAAAATTTGATC ((((((....)))))), the Tm in data set [1] worked out at 39 °C. Further, in data set [2], the folding enthalpy was -28.7 kcal/mol.

Turning to GATCAAAATATTGATC ((((((....)))))), the Tm in data set [1] came out at 38.6 °C. Moreover, the folding enthalpy in data set [2] was -26.6 kcal/mol.

For GATCAAACCATTGATC ((((((....)))))), in data set [1], the Tm came out at 42.1 °C. In data set [2], the folding enthalpy was -31.2 kcal/mol.

Take GATCAAACCGTTGATC ((((((....)))))): the Tm in data set [1] turned out to be 42 °C. Moreover, the folding enthalpy in data set [2] is -30.6 kcal/mol.
